Results as given in ChEMBL document CHEMBL4613275, “Sulfonimide and Amide Derivatives as Novel PPARα Antagonists: Synthesis, Antiproliferative Activity, and Docking Studies” (ACS Med Chem Lett, 2020).
Values belong to the compound of their own block, whether it stands above or below them. Calls of active or inactive are those of the source. No cut-off for these calls is given here.

Key:
[1] = (§1) Antiproliferative activity against human PTJ86i cells assessed as inhibition of cell growth at 75 uM incubated for 72 hrs by MTT assay relative to control; format: functional
[2] = target: T1, Peroxisome proliferator-activated receptor gamma (Homo sapiens) (UniProt P37231); assay: Effect on GAL4-tagged human PPARgamma LBD expressed in human HepG2 cells incubated for 20 to 22 hrs by luciferase reporter gene assay; format: cell-based
T1 sequence (whole entry): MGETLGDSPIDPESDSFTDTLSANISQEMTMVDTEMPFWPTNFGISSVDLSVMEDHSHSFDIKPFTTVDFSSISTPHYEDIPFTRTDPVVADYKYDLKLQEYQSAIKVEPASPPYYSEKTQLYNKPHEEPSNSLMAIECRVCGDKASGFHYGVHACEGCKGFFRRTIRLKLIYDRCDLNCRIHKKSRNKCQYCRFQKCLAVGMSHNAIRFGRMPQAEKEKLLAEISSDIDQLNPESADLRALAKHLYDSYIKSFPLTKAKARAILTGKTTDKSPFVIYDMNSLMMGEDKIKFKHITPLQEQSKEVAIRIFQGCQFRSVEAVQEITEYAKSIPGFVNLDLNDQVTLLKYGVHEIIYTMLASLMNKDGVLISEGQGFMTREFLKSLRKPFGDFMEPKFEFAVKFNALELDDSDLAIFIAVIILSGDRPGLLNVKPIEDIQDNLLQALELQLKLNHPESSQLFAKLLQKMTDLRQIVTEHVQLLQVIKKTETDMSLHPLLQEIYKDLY

[3] = target: T2, Peroxisome proliferator-activated receptor alpha (Homo sapiens, UniProt Q07869); assay: Antagonist activity at GAL4-tagged human PPARalpha LBD expressed in human HepG2 cells assessed as inhibition of Wy14,643-induced receptor transactivation incubated for 20 to 22 hrs by luciferase reporter gene assay; format: cell-based
T2 sequence (Q07869 whole entry): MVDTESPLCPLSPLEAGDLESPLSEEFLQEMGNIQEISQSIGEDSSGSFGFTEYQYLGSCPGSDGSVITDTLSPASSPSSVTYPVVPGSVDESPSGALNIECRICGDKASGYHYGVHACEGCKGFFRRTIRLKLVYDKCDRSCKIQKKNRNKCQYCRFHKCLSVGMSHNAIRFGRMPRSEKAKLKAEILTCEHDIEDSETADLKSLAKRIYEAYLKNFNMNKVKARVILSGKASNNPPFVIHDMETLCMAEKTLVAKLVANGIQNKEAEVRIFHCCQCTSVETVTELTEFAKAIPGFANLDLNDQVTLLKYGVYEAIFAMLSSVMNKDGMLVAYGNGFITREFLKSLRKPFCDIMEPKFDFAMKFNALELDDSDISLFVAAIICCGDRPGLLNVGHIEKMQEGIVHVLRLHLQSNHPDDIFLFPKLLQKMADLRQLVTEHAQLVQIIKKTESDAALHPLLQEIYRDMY

[4] = target: T1, Peroxisome proliferator-activated receptor gamma (Homo sapiens); assay: Agonist activity at GAL4-tagged human PPARgamma LBD expressed in human HepG2 cells incubated for 20 to 22 hrs by luciferase reporter gene assay; format: cell-based
HepG2 = assay: Cytotoxicity against human HepG2 cells at >5 uM; format: cell-based
A498 [5] = assay: Antiproliferative activity against human A498 cells assessed as inhibition of cell growth at 75 uM incubated for 72 hrs by MTT assay relative to control; format: functional; details: A498, 72 h
SW480 [6] = assay: Antiproliferative activity against human SW480 cells assessed as inhibition of cell growth at 75 uM incubated for 72 hrs by MTT assay relative to control; format: functional; details: SW480, 72 h
SW480 [7] = assay: Antiproliferative activity against human SW480 cells assessed as inhibition of cell growth incubated for 72 hrs by MTT assay; format: functional; details: for CC50: SW480, 72 h
Procedure, shortened: (§2)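 MTT viability assay after 72 h exposure to compound over 0–24 μM, 24 μM being the highest concentration. […] Data are means ± SD of duplicate experiments, five replicates each.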

BXPC-3 [8] = assay: Antiproliferative activity against human BxPC3 cells assessed as inhibition of cell growth at 75 uM incubated for 72 hrs by MTT assay relative to control; format: functional; details: BXPC-3, 72 h
Homo sapiens [9] = species on record: Homo sapiens; assay: Antiproliferative activity against human PTJ64i cells assessed as inhibition of cell growth incubated for 72 hrs by MTT assay; format: functional; procedure, shortened: as §2
Capan-2 [10] = assay: Antiproliferative activity against human Capan2 cells assessed as inhibition of cell growth incubated for 72 hrs by MTT assay; format: functional; details: for CC50: Capan-2, 72 h; procedure, shortened: as §2
HT-29 [11] = assay: Antiproliferative activity against human HT-29 cells assessed as inhibition of cell growth incubated for 72 hrs by MTT assay; format: functional; details: for CC50: HT-29, 72 h; procedure, shortened: as §2
[12] = Selectivity index, ratio of CC50 for human HFF1 cells to CC50 for human PTJ86i cells; format: toxicity; details: HFF1 cells and PTJ86i cells
BXPC-3 [13] = assay: Antiproliferative activity against human BxPC3 cells assessed as inhibition of cell growth incubated for 72 hrs by MTT assay; format: functional; details: for CC50: BXPC-3, 72 h; procedure, shortened: as §2
HT-29 [14] = assay: Antiproliferative activity against human HT-29 cells assessed as inhibition of cell growth at 75 uM incubated for 72 hrs by MTT assay relative to control; format: functional; details: HT-29, 72 h
ASPC1 [15] = assay: Antiproliferative activity against human AsPC1 cells assessed as inhibition of cell growth incubated for 72 hrs by MTT assay; format: functional; details: for CC50: ASPC1, 72 h; procedure, shortened: as §2
Capan-2 [16] = assay: Antiproliferative activity against human Capan2 cells assessed as inhibition of cell growth at 75 uM incubated for 72 hrs by MTT assay relative to control; format: functional; details: Capan-2, 72 h
A498 [17] = assay: Antiproliferative activity against human A498 cells assessed as inhibition of cell growth incubated for 72 hrs by MTT assay; format: functional; details: for CC50: A498, 72 h; procedure, shortened: as §2
Homo sapiens [18] = species on record: Homo sapiens; assay: Antiproliferative activity against human PTJ86i cells assessed as inhibition of cell growth incubated for 72 hrs by MTT assay; format: functional; procedure, shortened: as §2
[19] = Selectivity index, ratio of CC50 for human HFF1 cells to CC50 for human PTJ64i cells; format: toxicity; details: HFF1 cells and PTJ64i cells
ASPC1 [20] = assay: Antiproliferative activity against human AsPC1 cells assessed as inhibition of cell growth at 75 uM incubated for 72 hrs by MTT assay relative to control; format: functional; details: ASPC1, 72 h
HFF-1 = assay: Cytotoxicity against human HFF1 cells assessed as reduction in cell viability incubated for 72 hrs by MTT assay; format: cell-based; details: hff-1, 72 h; procedure, shortened: as §2
Homo sapiens [21] = species on record: Homo sapiens; assay: Antiproliferative activity against human PTJ64i cells assessed as inhibition of cell growth at 75 uM incubated for 72 hrs by MTT assay relative to control; format: functional
Homo sapiens [22] = species on record: Homo sapiens; assay: as §1; format: functional

SMILES: CCC(=O)NC[C@H](Cc1ccc(OCCc2nc(-c3ccccc3)oc2C)cc1)N/C(C)=C\C(=O)c1ccc(C(F)(F)F)cc1
- inhibition at 75 µM [1]: 85 to 92%

SMILES: CCCCNC(=O)C(C)(C)Oc1ccc(CCOc2ccc(NC(=O)c3ccccc3)cc2)cc1
- Activity [2]: inactive

SMILES: CC(C)(CCCOc1ccc(/C=C/c2ccccc2)cc1)C(=O)NS(C)(=O)=O
- Activity [4]: inactive
- Activity (HepG2): Toxic

SMILES: CC(C)(Oc1ccc(CCOc2ccc(/N=N/c3ccccc3)cc2)cc1)C(=O)NS(C)(=O)=O
- Activity [4]: inactive
- Activity (HepG2): Toxic

SMILES: CC(C)(Oc1ccc(CCOc2ccc(NC(=O)Nc3ccccc3)cc2)cc1)C(=O)NCc1ccccc1
- Activity [2]: inactive
- IC50 [3]: 10.3 µM

SMILES: CC(C)(Oc1ccc(CCOc2ccc(NC(=O)Nc3ccccc3)cc2)cc1)C(=O)Nc1ccccc1
- Activity [2]: inactive
- IC50 [3]: 6.1 µM

SMILES: CC(C)(Oc1ccc(CCOc2ccc(NC(=O)Nc3ccccc3)cc2)cc1)C(N)=O
- Activity [2]: inactive
- IC50 [3]: 3.32 µM

SMILES: CC(C)(CCCOc1ccc(/C=C/c2ccccc2)cc1)C(=O)NS(=O)(=O)c1ccccc1
- Activity [4]: inactive
- Activity (HepG2): Toxic

SMILES: CC(C)(Oc1ccc(CCOc2ccc(NC(=O)c3ccccc3)cc2)cc1)C(=O)Nc1ccccc1
- Activity [2]: inactive
- IC50 [3]: 12.3 µM

SMILES: CC(C)(Oc1ccc(CCOc2ccc(NC(=O)c3ccccc3)cc2)cc1)C(N)=O
- Activity [2]: inactive
- IC50 [3]: 7 µM

SMILES: Cc1cccc(Nc2cc(Cl)nc(SCC(=O)O)n2)c1C
- inhibition (Homo sapiens [21]): inactive
- inhibition (Homo sapiens [22]): inactive

The next lines start with results.

- Activity [2]: inactive
- IC50 [3]: 1.52 µM
SMILES: CC(C)(Oc1ccc(CCOc2ccc(NC(=O)Nc3ccccc3)cc2)cc1)C(=O)NS(=O)(=O)c1ccccc1

- Activity [2]: inactive
- IC50 [3]: 0.24 µM
SMILES: CC(C)(Oc1ccc(CCOc2ccc(NC(=O)c3ccccc3)cc2)cc1)C(=O)NS(=O)(=O)c1ccccc1
- inhibition at 75 µM (A498 [5]): 51 to 71%
- inhibition at 75 µM (SW480 [6]): 52 to 98%
- inhibition (SW480 [7]): Dose-dependent effect
- CC50 (SW480 [7]): 7 µM
- inhibition at 75 µM (BXPC-3 [8]): 41 to 92%
- inhibition (Homo sapiens [9]): Dose-dependent effect
- inhibition (Capan-2 [10]): Dose-dependent effect
- CC50 (Capan-2 [10]): 7 µM
- inhibition (HT-29 [11]): Dose-dependent effect
- CC50 (HT-29 [11]): 7 µM
- selectivity ratio [12]: > 11.3
- inhibition (BXPC-3 [13]): Dose-dependent effect
- CC50 (BXPC-3 [13]): 7 µM
- inhibition at 75 µM (HT-29 [14]): 52 to 98%
- inhibition (ASPC1 [15]): Dose-dependent effect
- CC50 (ASPC1 [15]): 7 µM
- inhibition at 75 µM (Capan-2 [16]): 41 to 92%
- inhibition (A498 [17]): Dose-dependent effect
- CC50 (A498 [17]): 4.6 µM
- inhibition (Homo sapiens [18]): Dose-dependent effect
- selectivity ratio [19]: > 9.45
- inhibition at 75 µM [1]: 84 to 98%
- inhibition at 75 µM (ASPC1 [20]): 41 to 92%
- CC50 (HFF-1): > 24 µM

- Activity [2]: inactive
- IC50 [3]: 0.21 µM
SMILES: CC(C)(Oc1ccc(CCOc2ccc(/N=N/c3ccccc3)cc2)cc1)C(=O)NS(=O)(=O)c1ccc(Cl)cc1
- inhibition at 75 µM (A498 [5]): 51 to 71%
- inhibition at 75 µM (SW480 [6]): 52 to 98%
- inhibition (SW480 [7]): Dose-dependent effect
- CC50 (SW480 [7]): > 24 µM
- inhibition at 75 µM (BXPC-3 [8]): 41 to 92%
- inhibition (Homo sapiens [9]): Dose-dependent effect
- inhibition (Capan-2 [10]): Dose-dependent effect
- CC50 (Capan-2 [10]): > 24 µM
- inhibition (HT-29 [11]): Dose-dependent effect
- CC50 (HT-29 [11]): > 24 µM
- selectivity ratio [12]: > 6.63
- inhibition (BXPC-3 [13]): Dose-dependent effect
- CC50 (BXPC-3 [13]): > 24 µM
- inhibition at 75 µM (HT-29 [14]): 52 to 98%
- inhibition (ASPC1 [15]): Dose-dependent effect
- CC50 (ASPC1 [15]): > 24 µM
- inhibition at 75 µM (Capan-2 [16]): 41 to 92%
- inhibition (A498 [17]): Dose-dependent effect
- CC50 (A498 [17]): > 24 µM
- inhibition (Homo sapiens [18]): Dose-dependent effect
- selectivity ratio [19]: > 6.35
- inhibition at 75 µM [1]: 84 to 98%
- inhibition at 75 µM (ASPC1 [20]): 41 to 92%
- CC50 (HFF-1): > 24 µM

- Activity [2]: inactive
SMILES: CC(C)(Oc1ccc(CCOc2ccc(/N=N/c3ccccc3)cc2)cc1)C(=O)Nc1ccccc1

- Activity [2]: inactive
- IC50 [3]: 3.2 µM
SMILES: CC(C)(Oc1ccc(CCOc2ccc(/N=N/c3ccccc3)cc2)cc1)C(=O)NS(=O)(=O)c1ccc(NC(=O)Cc2ccccc2)cc1

- Activity [2]: inactive
- IC50 [3]: 12.1 µM
SMILES: CC(C)(Oc1ccc(CCOc2ccc(NC(=O)c3ccccc3)cc2)cc1)C(=O)NCc1ccccc1

- Activity [2]: inactive
- IC50 [3]: 1.1 µM
SMILES: CC(C)(Oc1ccc(CCOc2ccc(/N=N/c3ccccc3)cc2)cc1)C(=O)NS(=O)(=O)c1ccc([N+](=O)[O-])cc1
- inhibition at 75 µM (A498 [5]): 51 to 71%
- inhibition at 75 µM (SW480 [6]): 52 to 98%
- inhibition (SW480 [7]): Dose-dependent effect
- CC50 (SW480 [7]): > 24 µM
- inhibition at 75 µM (BXPC-3 [8]): 41 to 92%
- inhibition (Homo sapiens [9]): Dose-dependent effect
- inhibition (Capan-2 [10]): Dose-dependent effect
- CC50 (Capan-2 [10]): > 24 µM
- inhibition (HT-29 [11]): Dose-dependent effect
- CC50 (HT-29 [11]): > 24 µM
- selectivity ratio [12]: > 8.63
- inhibition (BXPC-3 [13]): Dose-dependent effect
- CC50 (BXPC-3 [13]): 17 µM
- inhibition at 75 µM (HT-29 [14]): 52 to 98%
- inhibition (ASPC1 [15]): Dose-dependent effect
- CC50 (ASPC1 [15]): > 24 µM
- inhibition at 75 µM (Capan-2 [16]): 41 to 92%
- inhibition (A498 [17]): Dose-dependent effect
- CC50 (A498 [17]): > 24 µM
- inhibition (Homo sapiens [18]): Dose-dependent effect
- selectivity ratio [19]: > 8.3
- inhibition at 75 µM [1]: 84 to 98%
- inhibition at 75 µM (ASPC1 [20]): 41 to 92%
- CC50 (HFF-1): > 24 µM
